{
  "source": "paper PMC5060091",
  "about": "(ChemMedChem, 2016)",
  "key": {"[1]": {"test_system": "Candida albicans ATCC 10231", "assay": "MIC, broth dilution, strain A", "format": "cell-based", "conditions": "Candida albicans", "method_in_brief": "(§1)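 Broth dilution MIC assay on the Candida panel: C. albicans strains A–G, C. glabrata (H), C. krusei (I) and C. parapsilosis (J). Test compounds were delivered in DMSO, with DMSO kept below 1% in the assay. The MIC is reported in µg/mL, with µM in parentheses. Reference antifungals (a polyene and four azoles) were run alongside.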"}, "C. albicans ATCC 64124": {"test_system": "C. albicans ATCC 64124", "assay": "MIC, broth dilution, strain B", "format": "cell-based, Candida albicans", "conditions": "Candida albicans", "method_in_brief": "as §1"}, "[2]": {"test_system": "C. albicans ATCC MYA-2876(S)", "assay": "MIC, broth dilution, strain C", "format": "cell-based, Candida albicans", "conditions": "Candida albicans", "method_in_brief": "as §1"}, "[3]": {"test_system": "C. albicans ATCC 90819(R)", "assay": "MIC, broth dilution, strain D", "format": "cell-based, Candida albicans", "conditions": "Candida albicans", "method_in_brief": "as §1"}, "[4]": {"test_system": "C. albicans ATCC MYA-2310(S)", "assay": "MIC, broth dilution, strain E", "format": "cell-based, Candida albicans", "conditions": "Candida albicans", "method_in_brief": "as §1"}, "[5]": {"test_system": "C. albicans ATCC MYA-1237(R)", "assay": "MIC, broth dilution, strain F", "format": "cell-based, Candida albicans", "conditions": "Candida albicans", "method_in_brief": "as §1"}, "[6]": {"test_system": "C. albicans ATCC MYA-1003(R)", "assay": "MIC, broth dilution, strain G", "format": "cell-based, Candida albicans", "conditions": "Candida albicans", "method_in_brief": "as §1"}, "[7]": {"test_system": "Aspergillus flavus ATCC MYA-3631", "assay": "MIC, broth dilution, strain K", "format": "cell-based", "conditions": "Aspergillus flavus"}, "[8]": {"test_system": "Aspergillus nidulans ATCC 38163", "assay": "MIC, broth dilution, strain L", "format": "cell-based", "conditions": "Aspergillus nidulans"}, "[9]": {"test_system": "Aspergillus terreus ATCC MYA-3633", "assay": "MIC, broth dilution, strain M", "format": "cell-based", "conditions": "Aspergillus terreus"}, "[10]": {"test_system": "C. albicans ATCC 64124 (strain B)", "assay": "Time-kill assay", "format": "cell-based, Candida albicans"}, "[11]": {"assay": "Mammalian cytotoxicity, resazurin assay, HEK293", "format": "cell-based", "conditions": "human, HEK293 cells"}, "[12]": {"test_system": "C. albicans ATCC 10231 (strain A)", "assay": "ROS induction assay", "format": "cell-based, Candida albicans", "conditions": "1× and 2× MIC, 1-h treatment; H2O2 1 mM", "method_in_brief": "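C. albicans ATCC 10231 cells were incubated 1 h at 37 °C with test compound at 1× or 2× MIC, with no drug (negative control), or with 1 mM H₂O₂ (positive control). DCFH-DA (40 µg/mL) was then added. ROS were detected and imaged by fluorescence microscopy.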"}, "[13]": {"test_system": "murine red blood cells (mRBCs)", "conditions": "data previously presented; cited from earlier work"}, "[14]": {"conditions": "read-out: MIC (MIC-0) in µM (parentheses)"}},
  "note": "Values joined by “and” are separate entries in the source; they are usually repeats but may differ in a detail not shown here. Equal values may be shown once. Read-outs that look alike come from different tables or passages of the source.",
  "data": [
    {"smiles": "O=c1c2ccccc2[se]n1-c1ccccc1", "note": "[Compound 1, ebselen]", "values": [
      {"measurement": "MIC", "setting": "[1]; ATCC10231, read-out: MIC (MIC-0)", "value": 12.5, "unit": "µg/mL"},
      {"measurement": "MIC", "setting": "[1]; ATCC10231, read-out: MIC (MIC-0) in µM (parentheses)", "value": 45.6, "unit": "µM"},
      {"measurement": "MIC", "setting": "C. albicans ATCC 64124; ATCC64124, read-out: MIC (MIC-0)", "value": 12.5, "unit": "µg/mL"},
      {"measurement": "MIC", "setting": "C. albicans ATCC 64124; ATCC64124, read-out: MIC (MIC-0) in µM (parentheses)", "value": 45.6, "unit": "µM"},
      {"measurement": "MIC", "setting": "[2]; read-out: MIC (MIC-0)", "value": 12.5, "unit": "µg/mL"},
      {"measurement": "MIC", "setting": "[2]; [14]", "value": 45.6, "unit": "µM"},
      {"measurement": "MIC", "setting": "[3]; ATCC90819, read-out: MIC (MIC-0)", "value": 1.56, "unit": "µg/mL"},
      {"measurement": "MIC", "setting": "[3]; ATCC90819, read-out: MIC (MIC-0) in µM (parentheses)", "value": 5.69, "unit": "µM"},
      {"measurement": "MIC", "setting": "[4]; read-out: MIC (MIC-0)", "value": 3.13, "unit": "µg/mL"},
      {"measurement": "MIC", "setting": "[4]; [14]", "value": 11.4, "unit": "µM"},
      {"measurement": "MIC", "setting": "[5]; read-out: MIC (MIC-0)", "value": "> 12.5", "unit": "µg/mL"},
      {"measurement": "MIC", "setting": "[5]; [14]", "value": "> 45.6", "unit": "µM"},
      {"measurement": "MIC", "setting": "[6]; read-out: MIC (MIC-0)", "value": 12.5, "unit": "µg/mL"},
      {"measurement": "MIC", "setting": "[6]; [14]", "value": 45.6, "unit": "µM"},
      {"measurement": "MIC", "setting": "[7]; read-out: MIC (MIC-0)", "value": 6.25, "unit": "µg/mL"},
      {"measurement": "MIC", "setting": "[7]; [14]", "value": 22.8, "unit": "µM"},
      {"measurement": "MIC", "setting": "[8]; ATCC38163, read-out: MIC (MIC-0)", "value": 1.56, "unit": "µg/mL"},
      {"measurement": "MIC", "setting": "[8]; ATCC38163, read-out: MIC (MIC-0) in µM (parentheses)", "value": 5.69, "unit": "µM"},
      {"measurement": "MIC", "setting": "[9]; read-out: MIC (MIC-0)", "value": 1.56, "unit": "µg/mL"},
      {"measurement": "MIC", "setting": "[9]; [14]", "value": 5.69, "unit": "µM"},
      {"measurement": "time of complete fungal cell death", "setting": "[10]; 1× MIC (12.5 µg/mL)", "value": 6, "unit": "h"},
      {"measurement": "time-kill effect", "setting": "[10]; 1× MIC (1 12.5, 2a 12.5, 3a 0.39, AmB 3.9 µg/mL)", "value": "fungicidal"},
      {"measurement": "time from which completely fungicidal", "setting": "[10]; 2× MIC", "value": 3, "unit": "h"},
      {"measurement": "time-kill effect", "setting": "[10]; 2× MIC (1 25, 2a 25, 3a 0.78, AmB 7.8 µg/mL)", "value": "completely fungicidal"},
      {"measurement": "fungicidal concentration", "setting": "[10]; time-kill curves", "value": "12.5 µg/mL and 45.6 µM"},
      {"measurement": "IC50", "setting": "[11]", "value": "> 10 µg/mL and > 36.5 µM"},
      {"measurement": "ROS induction (DCFH-DA fluorescence)", "setting": "[12]", "value": "highly fluorescent"},
      {"measurement": "concentration until which no significant hemolytic activity was shown", "setting": "[13]", "value": "15.6 µg/mL and 56.9 µM"}
    ]}
  ]
}
